Test results published in ChEMBL document CHEMBL2016521, “Preparation, gram-negative antibacterial activity, and hydrolytic stability of novel siderophore-conjugated monocarbam diols” (ACS Med Chem Lett, 2011).
Values after ≈ are worked out from the molar mass of the structure shown.

Key:
[1] = tested on: Pseudomonas aeruginosa; assay: Antibacterial activity against Pseudomonas aeruginosa; format: functional
[2] = tested on: Acinetobacter baumannii; assay: Antibacterial activity against Acinetobacter baumannii AB-3167; format: functional
[3] = tested on: Klebsiella pneumoniae; assay: Antibacterial activity against Klebsiella pneumoniae 1000-02; format: functional
[4] = tested on: Pseudomonas aeruginosa; assay: Antibacterial activity against imipenem-sensitive Pseudomonas aeruginosa isolate 1091-05 infected in sc dosed neutropenic-C3H/HeN mouse assessed as mouse survival administered 4 hrs post infection followed by BID dosing for two days measured on day 10; format: functional; settings: isolate 1091-05, sc, read-out: PD50
[5] = tested on: Pseudomonas aeruginosa; assay: Antibacterial activity against Pseudomonas aeruginosa isolate 1091-05; format: functional
[6] = tested on: Pseudomonas aeruginosa; assay: Antibacterial activity against imipenem-sensitive Pseudomonas aeruginosa isolate 1091-05 infected in ip dosed SF-1 mouse assessed as survival of animal administered 0.5 and 4 hrs post infected measured on day 4; format: functional; settings: isolate 1091-05, ip, read-out: PD50
[7] = Chemical stability of the compound in phosphate buffer at pH 6 at 1 uM after 24 hrs by HPLC analysis; format: physicochemical; settings: pH 6, 24 h
Summary of the method: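 Hydrolytic stability of the β-lactam ring was measured in aqueous buffer at pH 6.0 and 37 °C.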

[8] = Fraction unbound in mouse plasma at 1 uM by LC-MS/MS analysis; format: ADME, cell-free
[9] = Chemical stability of the compound in phosphate buffer at pH 8 assessed as drug degradation at 1 uM after 100 hrs by HPLC analysis; format: physicochemical; settings: read-out: Drug degradation
Summary of the method: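 Hydrolytic β-lactam ring-opening was followed in aqueous buffer at pH 8.0 and 37 °C over a 100 h incubation. The read-out was percent degradation.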

[10] = tested on: Pseudomonas aeruginosa; assay: Antibacterial activity against low inoculum imipenem-sensitive Pseudomonas aeruginosa isolate 1091-05 infected in sc dosed neutropenic-C3H/HeN mouse assessed as mouse survival administered 4 hrs post infection followed by BID dosing for two days measured on day 10; format: functional; settings: isolate 1091-05, sc, read-out: PD50
[11] = tested on: Citrobacter freundii; assay: Antimicrobial activity against Citrobacter freundii; format: functional
[12] = tested on: Serratia marcescens; assay: Antimicrobial activity against Serratia marcescens; format: functional
[13] = tested on: Klebsiella aerogenes; assay: Antimicrobial activity against Enterobacter aerogenes; format: functional
[14] = tested on: Stenotrophomonas maltophilia; assay: Antimicrobial activity against Stenotrophomonas maltophilia; format: functional
[15] = tested on: Acinetobacter sp.; assay: Antimicrobial activity against Acinetobacter sp.; format: functional
[16] = Plasma protein binding in human; format: ADME, cell-free; settings: read-out: PPB (converted)
[17] = tested on: Pseudomonas aeruginosa; assay: Antibacterial activity against metallo-beta-lactamase producing Pseudomonas aeruginosa; format: functional
[18] = tested on: Pseudomonas aeruginosa; assay: Antibacterial activity against Pseudomonas aeruginosa cystic fibrosis isolate; format: functional
[19] = tested on: Pseudomonas aeruginosa; assay: Antibacterial activity against Pseudomonas aeruginosa clinical isolate; format: functional
[20] = tested on: Escherichia coli; assay: Antimicrobial activity against Escherichia coli clinical isolate; format: functional
[21] = tested on: Klebsiella pneumoniae; assay: Antimicrobial activity against Klebsiella pneumoniae clinical isolate; format: functional
[22] = tested on: Escherichia coli; assay: Antimicrobial activity against CTX-M-positive extended spectrum beta-lactamase-producing Escherichia coli; format: functional
[23] = tested on: Escherichia coli; assay: Antimicrobial activity against extended spectrum beta-lactamase-producing Escherichia coli; format: functional
[24] = tested on: Klebsiella pneumoniae; assay: Antimicrobial activity against carbapenemase-producing Klebsiella pneumoniae; format: functional
[25] = tested on: Klebsiella pneumoniae; assay: Antimicrobial activity against extended spectrum beta-lactamase-producing Klebsiella pneumoniae; format: functional

CC(C)(O/N=C(\C(=O)N[C@H]1CN(C(=O)[N-]S(=O)(=O)n2nc(-c3cc(=O)c(O)c[nH]3)n(C[C@H](O)CO)c2=O)C1=O)c1csc(N)n1)C(=O)[O-].[Na+].[Na+]
MIC90 [1]: 1 µg/mL | MIC [2]: 0.5 µg/mL | MIC [3]: 0.5 µg/mL | ED50 [4]: 18.6 mg/kg | MIC [5]: 0.125 µg/mL

C[C@@H](O)Cn1c(-c2cc(=O)c(O)c[nH]2)nn(S(=O)(=O)[N-]C(=O)N2C[C@H](NC(=O)/C(=N\OC(C)(C)C(=O)[O-])c3csc(N)n3)C2=O)c1=O.[Na+].[Na+]
MIC90 [1]: 1 µg/mL | ED50 [6]: < 1 mg/kg | MIC [2]: 1 µg/mL | MIC [3]: 0.5 µg/mL | ED50 [4]: 32.7 mg/kg | MIC [5]: 0.125 µg/mL

CC(C)(O/N=C(\C(=O)N[C@H]1CN(C(=O)[N-]S(=O)(=O)n2nc(-c3cc(=O)c(O)c[nH]3)n(CC(N)=O)c2=O)C1=O)c1csc(N)n1)C(=O)[O-].[Na+].[Na+]
MIC90 [1]: 1 µg/mL | MIC [2]: 1 µg/mL | MIC [3]: 1 µg/mL | ED50 [4]: 25 mg/kg | MIC [5]: 0.125 µg/mL

COCCn1c(-c2cc(=O)c(O)c[nH]2)nn(S(=O)(=O)[N-]C(=O)N2C[C@H](NC(=O)/C(=N\OC(C)(C)C(=O)[O-])c3csc(N)n3)C2=O)c1=O.[Na+].[Na+]
MIC90 [1]: 1 µg/mL | MIC [2]: 4 µg/mL | MIC [3]: 0.5 µg/mL | ED50 [4]: > 70.8 mg/kg | MIC [5]: 0.5 µg/mL

CC(C)(O/N=C(\C(=O)N[C@H]1CN(C(=O)[N-]S(=O)(=O)n2nc(-c3cc(=O)c(O)c[nH]3)n(C[C@@H]3CCCO3)c2=O)C1=O)c1csc(N)n1)C(=O)[O-].[Na+].[Na+]
ED50 [6]: 2.8 mg/kg | MIC [2]: 2 µg/mL | MIC [3]: 0.5 µg/mL | ED50 [4]: > 100 mg/kg | MIC [5]: 0.5 µg/mL

C[C@H]1[C@H](NC(=O)/C(=N\OC(C)(C)C(=O)[O-])c2csc(N)n2)C(=O)N1C(=O)[N-]S(=O)(=O)n1nc(-c2cc(=O)c(O)c[nH]2)n(C[C@@H](O)CO)c1=O.[Na+].[Na+]
MIC90 [1]: 0.5 µg/mL | Stability [7]: Stable | fraction unbound at 1 µM [8]: 0.51 | MIC [2]: 2 µg/mL | degraded at 100 h, 1 µM [9]: 20% | MIC [3]: 0.5 µg/mL | MIC [5]: 0.25 µg/mL | ED50 [10]: 1.4 mg/kg

C[C@H](O)Cn1c(-c2cc(=O)c(O)c[nH]2)nn(S(=O)(=O)[N-]C(=O)N2C(=O)[C@@H](NC(=O)/C(=N\OC(C)(C)C(=O)[O-])c3csc(N)n3)[C@@H]2C)c1=O.[Na+].[Na+]
MIC90 [1]: 0.5 µg/mL | MIC [2]: 4 µg/mL | MIC [3]: 1 µg/mL | ED50 [4]: 21.3 mg/kg | MIC [5]: 0.25 µg/mL

C[C@H]1[C@H](NC(=O)/C(=N\OC(C)(C)C(=O)O)c2csc(N)n2)C(=O)N1S(=O)(=O)O [AZTREONAM]
MIC50 [11]: 0.25 µg/mL (≈ 0.574 µM) | MIC90 [11]: 64 µg/mL (≈ 147 µM) | ED50 [6]: > 50 mg/kg | MIC50 [12]: 0.5 µg/mL (≈ 1.15 µM) | MIC90 [12]: > 64 µg/mL | MIC [2]: 32 µg/mL (≈ 73.5 µM) | MIC90 [13]: 64 µg/mL (≈ 147 µM) | ED50 [4]: > 200 mg/kg | MIC [5]: 8 µg/mL (≈ 18.4 µM) | MIC50 [14]: > 64 µg/mL | MIC90 [14]: > 64 µg/mL | MIC50 [15]: 32 µg/mL (≈ 73.5 µM) | MIC90 [15]: > 64 µg/mL

C=CC1=C(C(=O)O)N2C(=O)[C@@H](NC(=O)/C(=N\OCC(=O)O)c3csc(N)n3)[C@H]2SC1 [CEFIXIME]
fraction unbound [16]: 0.35

COCC1=C(C(=O)O)N2C(=O)[C@@H](NC(=O)/C(=N\OC)c3csc(N)n3)[C@H]2SC1 [CEFPODOXIME]
fraction unbound [16]: 0.75

C[C@@H](O)[C@H]1C(=O)N2C(C(=O)O)=C(S[C@@H]3CN[C@H](C(=O)N(C)C)C3)[C@H](C)[C@H]12 [MEROPENEM]
MIC50 [17]: 8 µg/mL (≈ 20.9 µM) | MIC90 [17]: > 64 µg/mL | MIC90 [1]: > 64 µg/mL | MIC50 [18]: 8 µg/mL (≈ 20.9 µM) | MIC90 [18]: > 64 µg/mL | MIC50 [11]: 0.06 µg/mL (≈ 0.156 µM) | MIC90 [11]: 0.25 µg/mL (≈ 0.652 µM) | MIC50 [19]: 8 µg/mL (≈ 20.9 µM) | MIC90 [19]: > 64 µg/mL | MIC50 [20]: 0.06 µg/mL (≈ 0.156 µM) | MIC90 [20]: 0.06 µg/mL (≈ 0.156 µM) | MIC50 [21]: 0.06 µg/mL (≈ 0.156 µM) | MIC90 [21]: 32 µg/mL (≈ 83.4 µM) | MIC50 [22]: 0.06 µg/mL (≈ 0.156 µM) | MIC90 [22]: 0.06 µg/mL (≈ 0.156 µM) | ED50 [6]: 1.3 mg/kg | MIC50 [12]: 0.06 µg/mL (≈ 0.156 µM) | MIC90 [12]: > 64 µg/mL | MIC [2]: 0.25 µg/mL (≈ 0.652 µM) | MIC50 [23]: 0.06 µg/mL (≈ 0.156 µM) | MIC90 [23]: 0.06 µg/mL (≈ 0.156 µM) | MIC50 [13]: 0.06 µg/mL (≈ 0.156 µM) | MIC90 [13]: 0.25 µg/mL (≈ 0.652 µM) | degraded at 100 h, 1 µM [9]: 50% | MIC50 [24]: 0.06 µg/mL (≈ 0.156 µM) | MIC90 [24]: 32 µg/mL (≈ 83.4 µM) | MIC [3]: < 1 µg/mL | ED50 [4]: 1.04 mg/kg | MIC [5]: 0.5 µg/mL (≈ 1.3 µM) | MIC50 [14]: > 64 µg/mL | MIC90 [14]: > 64 µg/mL | MIC50 [25]: 0.06 µg/mL (≈ 0.156 µM) | MIC90 [25]: 32 µg/mL (≈ 83.4 µM) | MIC50 [15]: 1 µg/mL (≈ 2.61 µM) | MIC90 [15]: 32 µg/mL (≈ 83.4 µM)
